The Ki is a measure of affinity in units of concentration, obtained from inhibition or displacement. Read a high Ki as weaker binding.

23 compounds from ChEMBL document CHEMBL1134445, “Design and synthesis of potent C(2)-symmetric diol-based HIV-1 protease inhibitors: effects of fluoro substitution” (J Med Chem, 2001) can be followed below.

For assay [1], the target named is Human immunodeficiency virus type 1 protease (Human immunodeficiency virus 1) (UniProt Q72874). In words: Anti-HIV-1 activity against mutant HIV-1 in MT-4 cells (mutation selected with ritonavir). Format: functional, cell-based. To be noted: MT4. The essentials:
(§1)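 Resistant HIV-1 IIIb raised in MT4 cells: started at sub-ED50 drug with 20-50 TCID50 virus, p24 in supernatant tracked, cell-free virus passaged at 5-fold rising drug levels until growing above 50-fold wild-type ED50; these supernatants served as stocks. ED50 then determined in MT4 cells by XTT cytopathic-effect assay.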

For assay [2] the target is unchanged. As to the kind of experiment: Anti-HIV-1 activity against mutant HIV-1 in MT-4 cells (mutation selected with nelfinavir). The format is functional, cell-based. To be noted: MT4. The essentials:
as §1

The target is the same in assay [3]. As to the kind of experiment: Anti-HIV-1 activity against mutant HIV-1 in MT-4 cells (mutation selected with compound 1). Format: functional, cell-based. To be noted: MT4. The essentials:
as §1

The target is the same in assay [4]. As to the kind of experiment: Anti-HIV-1 activity against mutant HIV-1 in MT-4 cells (mutation selected with saquinavir). Format: functional, cell-based. Conditions: MT4. The essentials:
as §1

For assay [5] the target is unchanged. As to the kind of experiment: Anti-HIV-1 activity against Wild type virus in MT-4 cells. Conditions: MT4. The format is functional, cell-based. The essentials: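 MT4 cells infected with HIV-1; in vitro antiviral ED50 derived from colorimetric XTT read-out of virus cytopathic effect.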
Assay [6] addresses Human immunodeficiency virus type 1 protease (Human immunodeficiency virus 1, UniProt Q72874). As to the kind of experiment: Inhibitory concentration against HIV-1 protease. The essentials:
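Recombinant HIV-1 protease, cloned and expressed in Escherichia coli; inhibition measured by fluorometric assay and reported as Ki.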

The test system of assay [7] is Human immunodeficiency virus 1. In words: Anti-HIV-1 activity against Wild type virus. in MT-4 cells. To be noted: Human immunodeficiency virus 1, MT4; read-out: ED50 (the source's name). Format: functional. The essentials: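 Antiviral ED50 determined in MT4 cells infected with HIV-1; cytopathogenic effect read out by colorimetric XTT assay.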

On to `CC(C)(C)NC(=O)[C@@H]1C[C@@H]2CCCC[C@@H]2CN1C[C@@H](O)[C@H](Cc1ccccc1)NC(=O)[C@H](CC(N)=O)NC(=O)c1ccc2ccccc2n1`, for which the ED50 in assay [1] was found to be 10 nM; in assay [2], 30 nM; in assay [3], 10 nM; in assay [4] it was 80 nM; in assay [5], 10 nM.

In the case of `O=C(NC1c2ccccc2C[C@H]1O)[C@H](OCc1ccc(F)cc1)[C@H](O)[C@@H](O)[C@@H](OCc1ccc(F)cc1)C(=O)N[C@H]1c2ccccc2C[C@H]1O` (some centres undefined), the ED50 in assay [1] was 1130 nM; in assay [2], 560 nM; in assay [3], 1130 nM; in assay [5], 250 nM. Also, in assay [6], affinity was put at a Ki of 5.39 nM.

With `O=C(NC1c2ccccc2C[C@H]1O)[C@H](OCc1ccccc1F)[C@H](O)[C@@H](O)[C@@H](OCc1ccccc1F)C(=O)N[C@H]1c2ccccc2C[C@H]1O` (some centres undefined), the ED50 in assay [1] came out at 510 nM; in assay [2] it was 210 nM; in assay [3], 270 nM; in assay [4], 80 nM; in assay [5], 50 nM. Moreover, the affinity in assay [6] corresponds to a Ki of 3.26 nM.

As to `O=C(NC1c2ccccc2C[C@H]1O)[C@H](OCc1ccc(F)c(F)c1)[C@H](O)[C@@H](O)[C@@H](OCc1ccc(F)c(F)c1)C(=O)N[C@H]1c2ccccc2C[C@H]1O` (some centres undefined), the ED50 was determined as 1300 nM in assay [1]; 300 nM in assay [2]; 1050 nM in assay [3]; 160 nM in assay [4]; 130 nM in assay [5]. In assay [6], the affinity, expressed as Ki, was 3.9 nM.

Turning to `CNC(=O)[C@@H](NC(=O)[C@H](OCc1ccc(F)c(F)c1)[C@H](O)[C@@H](O)[C@@H](OCc1ccc(F)c(F)c1)C(=O)N[C@H](C(=O)NC)C(C)C)C(C)C`, the ED50 in assay [1] worked out at 1220 nM; in assay [2], 850 nM; in assay [3], 2840 nM; in assay [4], 810 nM; in assay [5], 670 nM. This compound registered an inhibition constant Ki in assay [6] of 1.98 nM.

Turning to `O=C(NC1c2ccccc2C[C@H]1O)[C@H](OCc1c(F)cccc1F)[C@H](O)[C@@H](O)[C@@H](OCc1c(F)cccc1F)C(=O)N[C@H]1c2ccccc2C[C@H]1O` (some centres undefined), the ED50 in assay [1] was determined as 1390 nM; in assay [2], 250 nM; in assay [3], 310 nM; in assay [4] it was 130 nM; in assay [5] it was 60 nM. In addition, in assay [6], the Ki was determined as 1.64 nM.

As for `O=C(NC1c2ccccc2C[C@H]1O)[C@H](OCc1cccc(F)c1F)[C@H](O)[C@@H](O)[C@@H](OCc1cccc(F)c1F)C(=O)N[C@H]1c2ccccc2C[C@H]1O` (some centres undefined), the ED50 worked out at 880 nM in assay [1]; 60 nM in assay [2]; 240 nM in assay [3]; 50 nM in assay [4]; 30 nM in assay [5]. The compound further returned an inhibitory constant (Ki) in assay [6] of 4 nM.

Regarding `CNC(=O)[C@@H](NC(=O)[C@H](OCc1ccccc1)[C@H](O)[C@@H](O)[C@@H](OCc1ccccc1)C(=O)N[C@H](C(=O)NC)C(C)C)C(C)C`, the ED50 is > 15000 nM in assay [1], > 15000 nM in assay [2], 8130 nM in assay [3] and 6100 nM in assay [4]. In assay [6], the Ki was found to be 0.8 nM. For the same compound, the EC50 in assay [7] is 1320 nM.

`CC(C)c1nc(CN(C)C(=O)N[C@H](C(=O)N[C@@H](Cc2ccccc2)C[C@H](O)[C@H](Cc2ccccc2)NC(=O)OCc2cncs2)C(C)C)cs1`: the ED50 stood at 2470 nM in assay [1]; 150 nM in assay [2]; 980 nM in assay [3]; 410 nM in assay [4]; 60 nM in assay [5].

Take `CNC(=O)[C@@H](NC(=O)[C@H](OCc1cccc(F)c1F)[C@H](O)[C@@H](O)[C@@H](OCc1cccc(F)c1F)C(=O)N[C@H](C(=O)NC)C(C)C)C(C)C`: the ED50 came to 2260 nM in assay [1]; 340 nM in assay [2]; 1540 nM in assay [3]; 1110 nM in assay [4]; 660 nM in assay [5]. The Ki in assay [6] amounted to 1.28 nM.

With `CNC(=O)[C@@H](NC(=O)[C@H](OCc1cc(F)ccc1F)[C@H](O)[C@@H](O)[C@@H](OCc1cc(F)ccc1F)C(=O)N[C@H](C(=O)NC)C(C)C)C(C)C`, the ED50 is 10900 nM in assay [1]; 1380 nM in assay [2]; 10700 nM in assay [3]; 1380 nM in assay [4]; 650 nM in assay [5]. Moreover, the affinity in assay [6] corresponds to a Ki of 1.98 nM.

On to `O=C(NC1c2ccccc2C[C@H]1O)[C@H](OCc1cccc(F)c1)[C@H](O)[C@@H](O)[C@@H](OCc1cccc(F)c1)C(=O)N[C@H]1c2ccccc2C[C@H]1O` (some centres undefined), for which the ED50 was determined as 530 nM in assay [1]; 210 nM in assay [2]; 180 nM in assay [3]; 950 nM in assay [4]; 60 nM in assay [5]. The compound further yielded a Ki in assay [6] of 7.13 nM.

Consider `CNC(=O)[C@@H](NC(=O)[C@H](OCc1ccccc1F)[C@H](O)[C@@H](O)[C@@H](OCc1ccccc1F)C(=O)N[C@H](C(=O)NC)C(C)C)C(C)C`, for which the ED50 in assay [1] came out at 7450 nM; in assay [2], 1150 nM; in assay [3], 9340 nM; in assay [4], 630 nM; in assay [5], 280 nM. Moreover, the inhibition constant Ki in assay [6] was determined as 1.92 nM.

With `O=C(NC1c2ccccc2C[C@H]1O)[C@H](OCc1cc(F)ccc1F)[C@H](O)[C@@H](O)[C@@H](OCc1cc(F)ccc1F)C(=O)N[C@H]1c2ccccc2C[C@H]1O` (some centres undefined), the ED50 in assay [1] turned out to be 710 nM; in assay [2], 100 nM; in assay [3], 160 nM; in assay [4], 80 nM; in assay [5], 20 nM. The same compound displayed a Ki in assay [6] of 3.29 nM.

In the case of `CNC(=O)[C@@H](NC(=O)[C@H](OCc1ccc(F)cc1)[C@H](O)[C@@H](O)[C@@H](OCc1ccc(F)cc1)C(=O)N[C@H](C(=O)NC)C(C)C)C(C)C`, the ED50 in assay [1] was determined as 970 nM; in assay [2], 1320 nM; in assay [3], 7820 nM; in assay [4], 3650 nM; in assay [5], 1170 nM. The affinity in assay [6], expressed as Ki, was 1.79 nM.

With `O=C(NC1c2ccccc2C[C@H]1O)[C@H](OCc1ccc(F)cc1F)[C@H](O)[C@@H](O)[C@@H](OCc1ccc(F)cc1F)C(=O)N[C@H]1c2ccccc2C[C@H]1O` (some centres undefined), the ED50 in assay [1] stood at 1730 nM; in assay [2], 250 nM; in assay [3], 670 nM; in assay [4], 370 nM; in assay [5], 110 nM. In addition, affinity in assay [6] was put at a Ki of 1.65 nM.

Consider `O=C(NC1c2ccccc2C[C@H]1O)[C@H](OCc1ccccc1)[C@H](O)[C@@H](O)[C@@H](OCc1ccccc1)C(=O)N[C@H]1c2ccccc2C[C@H]1O` (some centres undefined), for which the ED50 stood at 1280 nM in assay [1]; 100 nM in assay [2]; 460 nM in assay [3]; 70 nM in assay [4]; 100 nM in assay [5]. In addition, the affinity in assay [6] corresponds to a Ki of 1.22 nM.

Consider `CNC(=O)[C@@H](NC(=O)[C@H](OCc1ccc(F)cc1F)[C@H](O)[C@@H](O)[C@@H](OCc1ccc(F)cc1F)C(=O)N[C@H](C(=O)NC)C(C)C)C(C)C`, for which the ED50 in assay [1] amounted to 1890 nM; in assay [2], 480 nM; in assay [3], 3350 nM; in assay [4] it was 1170 nM; in assay [5], 720 nM. The inhibition constant (Ki) in assay [6] came out at 1.12 nM.

Take `CNC(=O)[C@@H](NC(=O)[C@H](OCc1cccc(F)c1)[C@H](O)[C@@H](O)[C@@H](OCc1cccc(F)c1)C(=O)N[C@H](C(=O)NC)C(C)C)C(C)C`: the ED50 was determined as 1690 nM in assay [1]; 1100 nM in assay [2]; 1840 nM in assay [3]; 1040 nM in assay [4]; 680 nM in assay [5]. In assay [6], this compound yielded a Ki of 1.83 nM.

In the case of `O=C(NC1c2ccccc2C[C@H]1O)[C@H](OCc1cc(F)cc(F)c1)[C@H](O)[C@@H](O)[C@@H](OCc1cc(F)cc(F)c1)C(=O)N[C@H]1c2ccccc2C[C@H]1O` (some centres undefined), the ED50 came out at 1060 nM in assay [1]; 240 nM in assay [2]; 230 nM in assay [3]; 90 nM in assay [4]; 50 nM in assay [5]. For the same compound, in assay [6], the inhibition constant Ki came to 5 nM.

Regarding `CNC(=O)[C@@H](NC(=O)[C@H](OCc1cc(F)cc(F)c1)[C@H](O)[C@@H](O)[C@@H](OCc1cc(F)cc(F)c1)C(=O)N[C@H](C(=O)NC)C(C)C)C(C)C`, the ED50 stood at 1400 nM in assay [1]; 340 nM in assay [2]; 1320 nM in assay [3]; 1640 nM in assay [4]; 420 nM in assay [5]. This compound had a Ki in assay [6] of 1.98 nM.

For `CNC(=O)[C@@H](NC(=O)[C@H](OCc1c(F)cccc1F)[C@H](O)[C@@H](O)[C@@H](OCc1c(F)cccc1F)C(=O)N[C@H](C(=O)NC)C(C)C)C(C)C`, the ED50 in assay [1] is > 15000 nM; in assay [2], 7140 nM; in assay [3], > 15000 nM; in assay [4], 8140 nM; in assay [5] it was 1350 nM. The compound further yielded a Ki in assay [6] of 1.73 nM.

As for `Cc1c(O)cccc1C(=O)N[C@@H](CSc1ccccc1)[C@H](O)CN1C[C@H]2CCCC[C@H]2C[C@H]1C(=O)NC(C)(C)C`, the ED50 in assay [1] worked out at 110 nM; in assay [2], 2440 nM; in assay [3], 70 nM; in assay [4], 120 nM; in assay [5], 20 nM.
